Bioassay records: PubChem, several laboratories
NALP3 yeast inh – NALP3 inflammasome inhibitors in reconstituted yeast, primary screen, luminescence, uHTS; Yeast reconstituted NLRP3/ASC/caspase-1, beta-gal luminescence, 24 h; inhibition, % at 10 µM; AID 2825, 2010; 0.39% of 330,000 active;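 active = inhibition of 50% or more; inactive = inhibition below 50%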
Calb FLC – C. albicans growth inhibition with fluconazole, primary screen, CaCi-2 strain, Alamar Blue fluorescence; 0.57% of 300,000 active; growth inhibition, % (test concentration not listed); C. albicans CaCi-2 + fluconazole, 48 h;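 active = growth inhibition above about 58% in most replicates, limit read from the data, passing the limit was not always enough; inconclusive = exactly half the replicates above a set limit; inactive = most replicates below a set limit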;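 also: all wells also contain fluconazole at 8 µg/ml as a sub-toxic cotreatment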
ALR H2O2 inh – inhibitors of human ALR sulfhydryl oxidase, primary screen, biochemical, H2O2 detection, HRP-luminol luminescence, single point; FAD-linked sulfhydryl oxidase ALR (Homo sapiens), P55789; purified ALR, DTT oxidation; inhibition, % (test concentration not listed); 3.8% of 290,000 active; AID 485317, 2010;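 active = mean replicate inhibition above about 79%, with every replicate also reaching it, limit read from the data; inconclusive = only one of the two criteria met; inactive = mean below limit and not every replicate reaching it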
Target sequence (P55789 whole entry, looked up): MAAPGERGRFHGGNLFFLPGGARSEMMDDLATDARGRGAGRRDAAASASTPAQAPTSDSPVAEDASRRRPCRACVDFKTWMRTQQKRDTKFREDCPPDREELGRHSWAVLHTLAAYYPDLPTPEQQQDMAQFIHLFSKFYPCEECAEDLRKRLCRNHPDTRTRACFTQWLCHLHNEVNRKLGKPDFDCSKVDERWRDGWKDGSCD
NALP1 yeast inh – NALP1 inflammasome inhibitors in reconstituted yeast, colorimetric, S. cerevisiae, triplicate retest. S. cerevisiae NALP1/ASC/caspase-1 growth, X-gal OD620, 72 h. inhibition, % at 10 µM. 0.61% of 280,000 active. AID 2071, 2009; in the data active = inhibition mostly above about 24%, no sharp cut-off; inactive = mostly below about 32%
UCH37 inh – inhibitors of human UCH37 deubiquitinase, primary screen, biochemical, Ub-AMC cleavage, fluorescence. AID 588478, 2011. purified proteasome/UCH37. inhibition, % (test concentration not listed). 0.33% of 330,000 active. Ubiquitin carboxyl-terminal hydrolase isozyme L5 (Homo sapiens), Q9Y5K5;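 active = mean inhibition over replicate wells above about 20%, limit read from the data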
Target sequence (Q9Y5K5 whole entry, looked up): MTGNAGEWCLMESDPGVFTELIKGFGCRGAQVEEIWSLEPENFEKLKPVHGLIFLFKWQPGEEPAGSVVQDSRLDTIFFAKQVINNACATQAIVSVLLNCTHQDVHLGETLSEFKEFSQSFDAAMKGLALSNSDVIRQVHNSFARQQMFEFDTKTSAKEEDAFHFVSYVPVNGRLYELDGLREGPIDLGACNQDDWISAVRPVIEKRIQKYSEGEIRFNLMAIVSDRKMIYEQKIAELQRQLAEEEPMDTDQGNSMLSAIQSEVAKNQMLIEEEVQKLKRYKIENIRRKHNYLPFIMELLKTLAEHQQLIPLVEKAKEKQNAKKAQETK
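Test system – human UCH37 enzyme supplied as purified proteasome complex · Incubation – 30 min preincubation with enzyme, 25 min cleavage at room temperature · Detection – AMC fluorescence from Ub-AMC cleavage, excitation 355 nm, emission 460 nm · Benchmarks – no-proteasome wells (full inhibition) and compound-free wells (no inhibition)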
ATG4B inh – ATG4B protease inhibitors, primary screen, biochemical, fluorescence, uHTS | Cysteine protease ATG4B (Homo sapiens), Q9Y4P1 | ATG4B cleavage of LC3-PLA2, NBD-HPC fluorescence, 1 h | inhibition, % at 8.33 µM | 0.51% of 340,000 active; in the data active = inhibition above about 40%
Of the large screens only hits and unclear results are named; the others gave an inactive call. An excerpt weighted towards active compounds, which were near 4.8% of everything screened.

O=C(O)CSC1CC(=O)N(c2ccc(Cl)c(Cl)c2)C1=O (configuration not stated)	ALR H2O2 inh 98
Cn1c(SCc2cccnc2)nc2c(c1=O)SCC2	ALR H2O2 inh 99
Oc1ccc(Cl)cc1-c1cc(C(F)(F)C(F)F)nc(-c2ccccc2)n1	Calb FLC inconclusive, NALP1 yeast inh 43
O=C(O)c1cc(NC(=O)c2ccccc2F)cc(NC(=O)c2ccccc2F)c1	none
O=C(CNC(=O)c1ccc(S(=O)(=O)N2CCCC2)cc1)NN=Cc1ccccc1Cl	none (no result: NALP3 yeast inh, Calb FLC, ALR H2O2 inh, NALP1 yeast inh, ATG4B inh)
CCn1c(Sc2nc(C)nc3scc(-c4cccs4)c23)n[nH]c1=O	Calb FLC 95.3
C(=NN1CCN(Cc2ccccc2)CC1)c1ccc(-c2ccccc2)cc1	none (no result: NALP3 yeast inh, Calb FLC, ALR H2O2 inh, NALP1 yeast inh, ATG4B inh)
CC(/C=C/c1ccco1)=NNC(=O)Cc1cccs1	none (no result: NALP3 yeast inh, Calb FLC, ALR H2O2 inh, NALP1 yeast inh, ATG4B inh)
O=C(O)CCSc1nc2ccccc2s1	ALR H2O2 inh 99.4
OC(CN1CCN(c2ccccc2)CC1)Cn1c2ccccc2c2ccccc21 (configuration not stated)	none
CCSC1=NCCN1C(=O)c1c(-c2ccccc2Cl)noc1C	none
CCOC(=O)c1sc(-c2ccc(Br)cc2)cc1N	none
CC1CCN(c2ccc(S(=O)(=O)N3CCC(C)CC3)cc2N)CC1	none
O=C(CN1CCCc2ccccc21)NN=Cc1ccc(F)cc1F	none (no result: NALP3 yeast inh, Calb FLC, ALR H2O2 inh, NALP1 yeast inh, ATG4B inh)
O=C(NNS(=O)(=O)c1cc(Cl)cc(Cl)c1)c1sccc1-n1cccc1	ALR H2O2 inh 87.9
CCOc1cc(C=NNC(=O)Cn2nc([N+](=O)[O-])cc2C)ccc1OCc1cccc2ccccc12	none (no result: NALP3 yeast inh, Calb FLC, ALR H2O2 inh, NALP1 yeast inh, ATG4B inh)
O=C(CSCc1nc2ccccc2[nH]1)Nc1ccc2ccccc2c1	ALR H2O2 inh 98.7
O=S(=O)(NN=Cc1ccc2c(c1)OCCO2)c1ccccc1	none (no result: NALP3 yeast inh, Calb FLC, ALR H2O2 inh, NALP1 yeast inh, ATG4B inh)
COc1ccc(/C=C2\SC(=S)N(NC(=O)c3ccncc3)C2=O)cc1OC	none (no result: UCH37 inh, ATG4B inh)
O=C(O)c1cccc(NC(=O)c2cccc(S(=O)(=O)Nc3cccc([N+](=O)[O-])c3)c2)c1	ALR H2O2 inh 75.7
CCCCN=C(NNc1ccc(Br)cc1)C(=O)OCC	ALR H2O2 inh 99.2
CCn1c(SCC(=O)N/N=C/c2ccc(O)c(OC)c2)nc2ccccc21	ALR H2O2 inh 99 (no result: UCH37 inh)
Cc1cccc(C)c1NC(=O)CSc1nnc(-c2ccco2)c(-c2ccco2)n1	ALR H2O2 inh 99.2 (no result: UCH37 inh)
O=C(CSc1nnc(-c2ccco2)c(-c2ccco2)n1)Nc1ccccc1	ALR H2O2 inh 98.7
Cc1cc(C)n(N=Cc2c[nH]c3ccccc23)c(=O)c1C#N	none (no result: NALP3 yeast inh, Calb FLC, ALR H2O2 inh, NALP1 yeast inh, ATG4B inh)
COCCN(C(=O)COC(=O)CSc1ccc2ccccc2c1)c1c(N)n(Cc2ccccc2)c(=O)[nH]c1=O	ALR H2O2 inh 98 (no result: NALP1 yeast inh)
Cc1cc(S(=O)(=O)N2CCN(c3ccccc3O)CC2)c(C)s1	ALR H2O2 inh 98.1
CC(C)CCNCC(=O)NC(c1ccccc1)c1ccccc1	Calb FLC 115 (no result: ALR H2O2 inh)
CN1CC2([N+](=O)[O-])CC=C(OCCO)C([N+](=O)[O-])(C1)C2 (configuration not stated)	Calb FLC 113.4
COc1cccc(C(=O)Nc2nnc(S(=O)(=O)N(C)Cc3ccc(F)cc3)s2)c1	ALR H2O2 inh 84
O=C(Cc1cccs1)N1CCN=C1SCc1ccccc1Cl	none (no result: ALR H2O2 inh)
CCSC1=N/C(=C\c2ccc(OC)cc2)C(=O)N1	none
N/C(Cc1ccc(Cl)cc1)=N\OC(=O)C1CCCCC1	NALP1 yeast inh 47.1
CCOC(=O)c1c(CSc2ccccc2)n(C)c2cc(Br)c(O)c(CN(C)C)c12	ALR H2O2 inh 84
O=C(CSc1nnc(-c2cccnc2)n1Cc1ccco1)c1ccc(Br)cc1	Calb FLC inconclusive, ALR H2O2 inh 95.8
Cc1ccccc1NC1=NS(=O)(=O)c2ccccc21	none
O=C(CCC(=O)Nc1ccc(F)cc1)N/N=C/c1ccc(F)cc1	none (no result: UCH37 inh)
CCc1nnc(SCC(=O)Nc2ccc(C(C)=O)cc2)nc1CC	ALR H2O2 inh 98.9 (no result: UCH37 inh)
O=C(Nc1ccccc1O)c1cccc(S(=O)(=O)Nc2ccccc2O)c1	ALR H2O2 inh 99.4 (no result: NALP1 yeast inh)
